# The source made the active and inactive calls. The calls are words filed in the database; no cut-off is given here.
# Experiments:
# [1] = target: T1, Oxysterols receptor LXR-alpha (Homo sapiens, UniProt Q13133); experiment: Transactivation of recombinant GAL4-fused human LXRalpha LBD (163 to 447 residues) expressed in human L02 cells measured after 24 hrs by luciferase reporter gene assay; format: cell-based
# T1 sequence (Q13133 whole entry): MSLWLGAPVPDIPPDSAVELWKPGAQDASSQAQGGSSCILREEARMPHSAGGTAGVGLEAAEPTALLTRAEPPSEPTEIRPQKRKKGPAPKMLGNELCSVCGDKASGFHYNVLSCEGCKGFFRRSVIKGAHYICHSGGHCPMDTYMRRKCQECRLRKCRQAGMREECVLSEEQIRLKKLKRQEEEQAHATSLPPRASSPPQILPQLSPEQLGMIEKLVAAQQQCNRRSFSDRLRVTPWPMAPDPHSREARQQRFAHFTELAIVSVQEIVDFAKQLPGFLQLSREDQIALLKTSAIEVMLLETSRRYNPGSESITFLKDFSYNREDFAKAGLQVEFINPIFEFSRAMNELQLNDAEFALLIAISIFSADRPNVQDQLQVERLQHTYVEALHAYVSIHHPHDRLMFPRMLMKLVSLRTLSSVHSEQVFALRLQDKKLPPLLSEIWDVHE
# [2] = target: T2, Tyrosine-protein phosphatase non-receptor type 2 (Homo sapiens, UniProt P17706); experiment: (§1) Inhibition of recombinant human TCPTP expressed in Escherichia coli […] preincubated for 15 mins followed by substrate addition and measured after 60 mins
# T2 sequence (P17706 whole entry): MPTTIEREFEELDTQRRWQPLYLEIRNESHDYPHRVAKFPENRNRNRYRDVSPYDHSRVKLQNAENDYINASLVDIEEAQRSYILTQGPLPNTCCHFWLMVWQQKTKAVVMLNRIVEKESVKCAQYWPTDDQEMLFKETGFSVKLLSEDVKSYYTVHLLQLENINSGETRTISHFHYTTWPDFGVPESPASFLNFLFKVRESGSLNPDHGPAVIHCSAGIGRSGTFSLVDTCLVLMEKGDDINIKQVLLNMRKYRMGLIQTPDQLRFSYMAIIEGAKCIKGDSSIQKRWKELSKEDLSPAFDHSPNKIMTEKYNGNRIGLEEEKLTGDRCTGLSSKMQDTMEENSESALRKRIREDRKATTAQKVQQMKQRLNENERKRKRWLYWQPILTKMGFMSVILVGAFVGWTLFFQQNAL
# Procedure, shortened: (§2)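 Recombinant human phosphatases were expressed in E. coli and purified. Enzyme and compound were preincubated for 15 min at room temperature in pH 6.5 buffer (50 mM HEPES, 100 mM NaCl, 1 mM EDTA, 1 mM DTT). Buffer containing 50 mM pNPP was then added and the mix incubated for 60 min at 37 °C. Product p-nitrophenol was read at 405 nm. Assays were run in triplicate and IC50 derived.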
# [3] = target: Tyrosine-protein phosphatase non-receptor type 6 (Homo sapiens, UniProt P29350); experiment: Inhibition of recombinant human SHP1 expressed in Escherichia coli […] preincubated for 15 mins followed by substrate addition and measured after 60 mins; procedure, shortened: as §2
# [4] = target: T3, Tyrosine-protein phosphatase non-receptor type 11 (Homo sapiens, UniProt Q06124); experiment: (§3) Inhibition of recombinant human SHP2 expressed in Escherichia coli […] preincubated for 15 mins followed by substrate addition and measured after 60 mins; procedure, shortened: as §2
# T3 sequence (Q06124 whole entry): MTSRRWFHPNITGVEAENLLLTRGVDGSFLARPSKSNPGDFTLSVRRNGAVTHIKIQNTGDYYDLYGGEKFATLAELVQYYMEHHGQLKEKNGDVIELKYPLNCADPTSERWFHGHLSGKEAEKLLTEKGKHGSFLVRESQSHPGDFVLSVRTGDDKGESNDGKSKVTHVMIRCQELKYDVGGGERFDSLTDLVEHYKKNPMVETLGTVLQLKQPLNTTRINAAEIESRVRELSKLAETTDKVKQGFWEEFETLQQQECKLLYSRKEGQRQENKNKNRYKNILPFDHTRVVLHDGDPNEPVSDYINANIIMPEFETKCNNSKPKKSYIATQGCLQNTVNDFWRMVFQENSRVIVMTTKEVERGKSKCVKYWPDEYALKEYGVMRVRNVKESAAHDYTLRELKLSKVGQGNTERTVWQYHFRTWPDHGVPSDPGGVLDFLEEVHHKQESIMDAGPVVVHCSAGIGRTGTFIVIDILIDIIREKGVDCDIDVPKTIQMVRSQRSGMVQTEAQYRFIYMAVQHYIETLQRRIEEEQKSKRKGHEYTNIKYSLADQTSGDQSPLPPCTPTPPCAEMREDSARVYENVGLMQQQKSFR
# [5] = target: T4, Tyrosine-protein phosphatase non-receptor type 9 (Homo sapiens, UniProt P43378); experiment: (§4) Inhibition of recombinant human MEG2 expressed in Escherichia coli […] preincubated for 15 mins followed by substrate addition and measured after 60 mins; procedure, shortened: as §2
# T4 sequence (P43378 whole entry): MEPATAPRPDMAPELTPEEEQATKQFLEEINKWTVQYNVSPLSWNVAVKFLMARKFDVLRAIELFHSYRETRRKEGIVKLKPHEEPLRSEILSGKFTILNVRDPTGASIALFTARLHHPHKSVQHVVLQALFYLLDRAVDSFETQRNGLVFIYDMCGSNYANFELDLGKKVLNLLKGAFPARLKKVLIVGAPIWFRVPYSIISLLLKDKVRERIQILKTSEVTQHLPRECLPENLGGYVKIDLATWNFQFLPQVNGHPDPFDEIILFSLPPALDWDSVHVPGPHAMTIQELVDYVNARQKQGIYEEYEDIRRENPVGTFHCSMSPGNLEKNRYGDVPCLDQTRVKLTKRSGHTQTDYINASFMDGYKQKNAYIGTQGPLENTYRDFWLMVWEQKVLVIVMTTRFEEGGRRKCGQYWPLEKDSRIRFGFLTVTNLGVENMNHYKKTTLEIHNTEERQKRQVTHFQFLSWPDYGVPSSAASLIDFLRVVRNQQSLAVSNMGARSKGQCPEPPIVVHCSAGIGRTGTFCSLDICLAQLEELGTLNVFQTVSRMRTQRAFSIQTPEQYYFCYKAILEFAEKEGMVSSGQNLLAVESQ
# [6] = target: T5, Tyrosine-protein phosphatase non-receptor type 1 (Homo sapiens, UniProt P18031); experiment: (§5) Inhibition of recombinant human PTP1B expressed in Escherichia coli […] preincubated for 15 mins followed by substrate addition and measured after 60 mins; procedure, shortened: as §2
# T5 sequence (P18031 whole entry): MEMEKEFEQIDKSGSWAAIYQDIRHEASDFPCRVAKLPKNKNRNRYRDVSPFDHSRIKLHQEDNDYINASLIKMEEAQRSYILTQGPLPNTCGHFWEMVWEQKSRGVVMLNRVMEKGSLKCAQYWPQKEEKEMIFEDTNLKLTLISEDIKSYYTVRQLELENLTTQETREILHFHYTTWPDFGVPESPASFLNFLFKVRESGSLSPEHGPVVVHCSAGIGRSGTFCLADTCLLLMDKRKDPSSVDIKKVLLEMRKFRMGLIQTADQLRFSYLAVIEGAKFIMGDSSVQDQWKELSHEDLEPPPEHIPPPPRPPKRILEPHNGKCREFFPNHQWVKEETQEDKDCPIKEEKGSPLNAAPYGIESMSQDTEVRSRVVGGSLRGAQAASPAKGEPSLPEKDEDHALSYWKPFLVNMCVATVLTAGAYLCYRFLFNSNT
# [7] = target: Indoleamine 2,3-dioxygenase 1 (Homo sapiens, UniProt P14902); experiment: Inhibition of recombinant human IDO1 expressed in Escherichia coli […] preincubated for 15 mins followed by substrate addition and measured after 60 mins
# [8] = target: L-lactate dehydrogenase A chain (Homo sapiens) (UniProt P00338); experiment: Inhibition of recombinant human LDHA expressed in Escherichia coli […] preincubated for 15 mins followed by substrate addition and measured after 60 mins
# [9] = system: Curvularia australiensis; experiment: Antifungal activity against Curvularia australiensis BY01 assessed as growth inhibition at 0.6 mM measured after 48 hrs by microbroth dilution method; format: functional; details: BY01, 48 h, read-out: GI
# Procedure, shortened: (§6)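 Fungi were grown on PDA plates for 6−8 days at 30 °C, then the mycelia were moved into PD medium and filtered through cotton to give a spore suspension. Each well held PD medium, sample from a 10 mg/mL DMSO stock at about 0.6 mM, and spores (1 × 10^6 CFU). DMSO served as the negative control. OD600 was read at 0 and 48 h at 28 °C and percent growth inhibition calculated.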
# [10] = system: Colletotrichum gloeosporioides; experiment: Antifungal activity against Colletotrichum gloeosporioides HNM 1003 assessed as growth inhibition at 0.6 mM measured after 48 hrs by microbroth dilution method; format: functional; details: HNM 1003, 48 h, read-out: GI; procedure, shortened: as §6
# [11] = system: Fusarium oxysporum; experiment: Antifungal activity against Fusarium oxysporum HNM 1003 assessed as growth inhibition at 0.6 mM measured after 48 hrs by microbroth dilution method; format: functional; details: HNM 1003, 48 h, read-out: GI; procedure, shortened: as §6
# [12] = system: Pyricularia oryzae; experiment: Antifungal activity against Pyricularia oryzae HNM 1003 assessed as growth inhibition at 0.6 mM measured after 48 hrs by microbroth dilution method; format: functional; details: HNM 1003, 48 h, read-out: GI
# [13] = target: T6, Tyrosine-protein phosphatase non-receptor type 2 (Homo sapiens) (UniProt P17706); experiment: as §1; procedure, shortened: as §2
# T6 sequence (whole entry): T2 sequence (P17706 whole entry)
# [14] = target: T7, Tyrosine-protein phosphatase non-receptor type 11 (Homo sapiens) (UniProt Q06124); experiment: as §3; procedure, shortened: as §2
# T7 sequence (whole entry): T3 sequence (Q06124 whole entry)
# [15] = target: T8, Tyrosine-protein phosphatase non-receptor type 9 (Homo sapiens) (UniProt P43378); experiment: as §4; procedure, shortened: as §2
# T8 sequence (whole entry): T4 sequence (P43378 whole entry)
# [16] = target: T9, Tyrosine-protein phosphatase non-receptor type 1 (Homo sapiens) (UniProt P18031); experiment: as §5; procedure, shortened: as §2
# T9 sequence (whole entry): T5 sequence (P18031 whole entry)
# Sequence of Tyrosine-protein phosphatase non-receptor type 6 (P29350 whole entry): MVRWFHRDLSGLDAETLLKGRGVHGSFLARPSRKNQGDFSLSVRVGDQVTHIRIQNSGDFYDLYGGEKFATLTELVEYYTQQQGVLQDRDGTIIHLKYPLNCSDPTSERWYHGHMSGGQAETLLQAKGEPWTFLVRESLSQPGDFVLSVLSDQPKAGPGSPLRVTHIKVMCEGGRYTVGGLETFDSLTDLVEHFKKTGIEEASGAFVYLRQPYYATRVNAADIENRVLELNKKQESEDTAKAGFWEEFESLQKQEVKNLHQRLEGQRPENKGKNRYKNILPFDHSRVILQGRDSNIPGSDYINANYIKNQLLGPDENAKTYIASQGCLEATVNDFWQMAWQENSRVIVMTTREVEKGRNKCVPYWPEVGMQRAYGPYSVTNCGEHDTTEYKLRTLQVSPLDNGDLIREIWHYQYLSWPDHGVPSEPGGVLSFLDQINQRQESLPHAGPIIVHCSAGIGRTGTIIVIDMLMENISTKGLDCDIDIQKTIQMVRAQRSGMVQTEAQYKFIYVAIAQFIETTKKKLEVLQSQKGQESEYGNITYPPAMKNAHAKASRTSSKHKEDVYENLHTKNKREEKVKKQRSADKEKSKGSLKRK
Compound,EC50 [1] [µM],IC50 [2] [µM],IC50 [3] [µM],IC50 [4] [µM],IC50 [5] [µM],IC50 [6] [µM],IC50 [7] [µM],inhibition [8],inhibition of growth at 600 µM [9] [%],inhibition of growth at 600 µM [10] [%],inhibition of growth at 600 µM [11] [%],inhibition of growth at 600 µM [12] [%],inhibition [13],inhibition [3],inhibition [14],inhibition [15],inhibition [16],inhibition [7]
C[C@@H]1C(=O)N/C(=C\c2ccccc2)c2nc3c(O)cccc3c(=O)n21,1.7,14 to 87,14 to 87,14 to 87,14 to 87,14 to 87,14 to 87,inactive,< 50,< 50,< 50,< 50,–,–,–,–,–,–
C[C@@H]1C(=O)N/C(=C\c2ccccc2)c2nc3c(c(=O)n21)C=CC=CO3,50,–,–,–,–,–,–,inactive,< 50,< 50,< 50,< 50,inactive,inactive,inactive,inactive,inactive,inactive
C[C@@H]1C(=O)N[C@@](O)(Cc2ccccc2)c2nc3c(O)cccc3c(=O)n21,1.7,–,–,–,–,–,–,inactive,< 50,< 50,< 50,< 50,inactive,inactive,inactive,inactive,inactive,inactive
C[C@@H]1C(=O)N[C@@](O)(Cc2ccccc2)c2nc3c(c(=O)n21)C=CC=CO3,16,–,–,–,–,–,–,inactive,< 50,< 50,< 50,< 50,inactive,inactive,inactive,inactive,inactive,inactive
CO[C@@]1(Cc2ccccc2)NC(=O)[C@@H](C)n2c1nc1c(c2=O)C=CC=CO1,15,–,–,–,–,–,–,inactive,< 50,< 50,< 50,< 50,inactive,inactive,inactive,inactive,inactive,inactive
CO[C@]1(Cc2ccccc2)NC(=O)[C@@H](C)n2c1nc1c(O)cccc1c2=O,5.1,–,–,–,–,–,–,inactive,< 50,< 50,< 50,< 50,inactive,inactive,inactive,inactive,inactive,inactive
C[C@@H]1C(=O)N[C@](O)(Cc2ccccc2)c2nc3c(O)cccc3c(=O)n21,5.3,–,–,–,–,–,–,inactive,< 50,< 50,< 50,< 50,inactive,inactive,inactive,inactive,inactive,inactive
C[C@@H]1C(=O)N[C@](O)(Cc2ccccc2)c2nc3c(c(=O)n21)C=CC=CO3,47,14 to 87,14 to 87,14 to 87,14 to 87,14 to 87,14 to 87,inactive,< 50,< 50,< 50,< 50,–,–,–,–,–,–
CO[C@]1(Cc2ccccc2)NC(=O)[C@@H](C)n2c1nc1c(c2=O)C=CC=CO1,15,–,–,–,–,–,–,inactive,< 50,< 50,< 50,< 50,inactive,inactive,inactive,inactive,inactive,inactive
